In ChEMBL document CHEMBL3272012, “5-(Tetradecyloxy)-2-furancarboxylic acid and related hypolipidemic fatty acid-like alkyloxyarylcarboxylic acids” (J Med Chem, 1977):

Assays:
Rattus norvegicus [1] = experiment: Hypolipidemic activity in Wistar rat assessed as reduction in plasma triglyceride level at 446 umol/kg/day administered through diet for 4 days; assay type: functional; details: 96 h
Rattus norvegicus [2] = experiment: Hypolipidemic activity in Wistar rat assessed as reduction in plasma cholesterol level at 446 umol/kg/day administered through diet for 4 days; assay type: functional; details: 96 h
Procedure, shortened: (§1)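 Young male Wistar rats, 170-190 g initial weight, groups of six, given compound mixed thoroughly into Purina Lab Chow ad libitum for 4 or 10 days as stated. Daily dose calculated from food consumption and body weight. Bled by cardiac puncture at end of treatment; plasma cholesterol measured by automated procedure. Expressed as percent reduction versus simultaneous untreated control group; Student's t test.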

Rattus norvegicus [3] = experiment: Increase in cholesterol level in Wistar rat liver at 446 umol/kg/day administered through diet for 4 days; assay type: ADME, organism-based; details: in vivo, po, 96 h
Rattus norvegicus [4] = experiment: Increase in liver weight in Wistar rat at 446 umol/kg/day administered through diet for 4 days; assay type: ADME, organism-based; details: in vivo, po, 96 h
Rattus norvegicus [5] = experiment: Hypolipidemic activity in Wistar rat assessed as reduction in plasma triglyceride level at 406 umol/kg/day administered through diet for 4 days; assay type: functional; details: 96 h
Rattus norvegicus [6] = experiment: Hypolipidemic activity in Wistar rat assessed as reduction in plasma cholesterol level at 406 umol/kg/day administered through diet for 4 days; assay type: functional; details: 96 h
Procedure, shortened: (§2)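 Young male Wistar rats, 170-190 g at start, in groups of six, given compound mixed into Purina Lab Chow ad libitum for 4 or 10 days as stated. Daily dose was calculated from food consumption and body weight. Plasma was taken by cardiac puncture at the end and cholesterol measured by automated procedure. Results are % reduction versus a concurrent untreated control group, with Student's t test.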

Rattus norvegicus [7] = experiment: Increase in liver weight in Wistar rat at 406 umol/kg/day administered through diet for 4 days; assay type: ADME, organism-based; details: in vivo, po, 96 h
Rattus norvegicus [8] = experiment: Increase in cholesterol level in Wistar rat liver at 406 umol/kg/day administered through diet for 4 days; assay type: ADME, organism-based; details: in vivo, po, 96 h
Rattus norvegicus [9] = experiment: Hypolipidemic activity in Wistar rat assessed as reduction in plasma triglyceride level at 571 umol/kg/day administered through diet for 10 days; assay type: functional; details: 240 h
Rattus norvegicus [10] = experiment: Hypolipidemic activity in Wistar rat assessed as reduction in plasma cholesterol level at 571 umol/kg/day administered through diet for 10 days; assay type: functional; details: 240 h
Procedure, shortened: (§3)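 Young male Wistar rats (initial weight 170-190 g), groups of six, fed compound mixed into Purina Lab Chow ad libitum for 4 or 10 days; daily dose calculated from food consumption and body weight. Bled by cardiac puncture; plasma cholesterol and triglycerides by automated procedures; percent reduction versus simultaneous untreated controls, Student's t test.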

Rattus norvegicus [11] = experiment: Increase in cholesterol level in Wistar rat liver at 571 umol/kg/day administered through diet for 10 days; assay type: ADME, organism-based; details: in vivo, po, 240 h
Rattus norvegicus [12] = experiment: Increase in liver weight in Wistar rat at 571 umol/kg/day administered through diet for 10 days; assay type: ADME, organism-based; details: in vivo, po, 240 h
Rattus norvegicus [13] = experiment: Hypolipidemic activity in Wistar rat assessed as reduction in plasma triglyceride level at 425 umol/kg/day administered through diet for 10 days; assay type: functional; details: 240 h
Rattus norvegicus [14] = experiment: Hypolipidemic activity in Wistar rat assessed as reduction in plasma cholesterol level at 425 umol/kg/day administered through diet for 10 days; assay type: functional; details: 240 h; procedure, shortened: as §1
Rattus norvegicus [15] = experiment: Increase in cholesterol level in Wistar rat liver at 425 umol/kg/day administered through diet for 10 days; assay type: ADME, organism-based; details: in vivo, po, 240 h
Rattus norvegicus [16] = experiment: Increase in liver weight in Wistar rat at 425 umol/kg/day administered through diet for 10 days; assay type: ADME, organism-based; details: in vivo, po, 240 h
Rattus norvegicus [17] = experiment: Hypolipidemic activity in Wistar rat assessed as reduction in plasma triglyceride level at 640 umol/kg/day administered through diet for 10 days; assay type: functional; details: 240 h
Rattus norvegicus [18] = experiment: Hypolipidemic activity in Wistar rat assessed as reduction in plasma cholesterol level at 640 umol/kg/day administered through diet for 10 days; assay type: functional; details: 240 h; procedure, shortened: as §3
Rattus norvegicus [19] = experiment: Increase in cholesterol level in Wistar rat liver at 640 umol/kg/day administered through diet for 10 days; assay type: ADME, organism-based; details: in vivo, po, 240 h
Rattus norvegicus [20] = experiment: Increase in liver weight in Wistar rat at 640 umol/kg/day administered through diet for 10 days; assay type: ADME, organism-based; details: in vivo, po, 240 h
Rattus norvegicus [21] = experiment: Hypolipidemic activity in Wistar rat assessed as reduction in plasma triglyceride level at 499 umol/kg/day administered through diet for 4 days; assay type: functional; details: 96 h; procedure, shortened: as §3
Rattus norvegicus [22] = experiment: Hypolipidemic activity in Wistar rat assessed as reduction in plasma cholesterol level at 499 umol/kg/day administered through diet for 4 days; assay type: functional; details: 96 h; procedure, shortened: as §1
Rattus norvegicus [23] = experiment: Increase in liver weight in Wistar rat at 499 umol/kg/day administered through diet for 4 days; assay type: ADME, organism-based; details: in vivo, po, 96 h
Procedure, shortened: (§4)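 Male Wistar rats (170-190 g initial), groups of six, dosed via diet ad libitum for 4 or 10 days, daily dose from food consumption. Liver wet weight measured, expressed as g/100 g final body weight, compared with untreated controls run simultaneously.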

Rattus norvegicus [24] = experiment: Increase in cholesterol level in Wistar rat liver at 499 umol/kg/day administered through diet for 4 days; assay type: ADME, organism-based; details: in vivo, po, 96 h
Rattus norvegicus [25] = experiment: Hypolipidemic activity in Wistar rat assessed as reduction in plasma triglyceride level at 179 umol/kg/day administered through diet for 10 days; assay type: functional; details: 240 h; procedure, shortened: as §3
Rattus norvegicus [26] = experiment: Hypolipidemic activity in Wistar rat assessed as reduction in plasma triglyceride level at 1498 umol/kg/day administered through diet for 10 days; assay type: functional; details: 240 h
Procedure, shortened: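 Young male Wistar rats, 170-190 g initial weight, six per group, fed drug mixed thoroughly into Purina Lab Chow ad libitum for the stated days; daily dose calculated from food consumption and body weight. Bled by cardiac puncture at end; plasma cholesterol and triglycerides by automated procedures, expressed as percent reduction versus simultaneous untreated controls; Student's t test.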

Rattus norvegicus [27] = experiment: Hypolipidemic activity in Wistar rat assessed as reduction in plasma triglyceride level at 558 umol/kg/day administered through diet for 10 days; assay type: functional; details: 240 h; procedure, shortened: as §3
Rattus norvegicus [28] = experiment: Hypolipidemic activity in Wistar rat assessed as reduction in plasma cholesterol level at 179 umol/kg/day administered through diet for 10 days; assay type: functional; details: 240 h; procedure, shortened: as §2
Rattus norvegicus [29] = experiment: Hypolipidemic activity in Wistar rat assessed as reduction in plasma cholesterol level at 1498 umol/kg/day administered through diet for 10 days; assay type: functional; details: 240 h; procedure, shortened: as §2
Rattus norvegicus [30] = experiment: Hypolipidemic activity in Wistar rat assessed as reduction in plasma cholesterol level at 558 umol/kg/day administered through diet for 10 days; assay type: functional; details: 240 h; procedure, shortened: as §3
Rattus norvegicus [31] = experiment: Increase in cholesterol level in Wistar rat liver at 1498 umol/kg/day administered through diet for 10 days; assay type: ADME, organism-based; details: in vivo, po, 240 h
Rattus norvegicus [32] = experiment: Increase in cholesterol level in Wistar rat liver at 558 umol/kg/day administered through diet for 10 days; assay type: ADME, organism-based; details: in vivo, po, 240 h
Procedure, shortened: (§5)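 Male Wistar rats (170-190 g), six per group, given compound by admixture to lab chow ad libitum for 4 or 10 days, dose derived from food intake. Liver cholesterol determined by automated procedure, expressed as mg/g wet tissue, compared with an untreated control group by Student's t test.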

Rattus norvegicus [33] = experiment: Increase in cholesterol level in Wistar rat liver at 179 umol/kg/day administered through diet for 10 days; assay type: ADME, organism-based; details: in vivo, po, 240 h; procedure, shortened: as §5
Rattus norvegicus [34] = experiment: Increase in liver weight in Wistar rat at 1498 umol/kg/day administered through diet for 10 days; assay type: ADME, organism-based; details: in vivo, po, 240 h
Rattus norvegicus [35] = experiment: Increase in liver weight in Wistar rat at 558 umol/kg/day administered through diet for 10 days; assay type: ADME, organism-based; details: in vivo, po, 240 h; procedure, shortened: as §4
Rattus norvegicus [36] = experiment: Hypolipidemic activity in Wistar rat assessed as reduction in plasma triglyceride level at 509 umol/kg/day administered through diet for 4 days; assay type: functional; details: 96 h
Rattus norvegicus [37] = experiment: Hypolipidemic activity in Wistar rat assessed as reduction in plasma cholesterol level at 509 umol/kg/day administered through diet for 4 days; assay type: functional; details: 96 h; procedure, shortened: as §1
Rattus norvegicus [38] = experiment: Increase in cholesterol level in Wistar rat liver at 509 umol/kg/day administered through diet for 4 days; assay type: ADME, organism-based; details: in vivo, po, 96 h
Rattus norvegicus [39] = experiment: Increase in liver weight in Wistar rat at 509 umol/kg/day administered through diet for 4 days; assay type: ADME, organism-based; details: in vivo, po, 96 h
Rattus norvegicus [40] = experiment: Hypolipidemic activity in Wistar rat assessed as reduction in plasma triglyceride level at 415 umol/kg/day administered through diet for 4 days; assay type: functional; details: 96 h; procedure, shortened: as §3
Rattus norvegicus [41] = experiment: Hypolipidemic activity in Wistar rat assessed as reduction in plasma cholesterol level at 415 umol/kg/day administered through diet for 4 days; assay type: functional; details: 96 h; procedure, shortened: as §2
Rattus norvegicus [42] = experiment: Increase in cholesterol level in Wistar rat liver at 415 umol/kg/day administered through diet for 4 days; assay type: ADME, organism-based; details: in vivo, po, 96 h
Rattus norvegicus [43] = experiment: Increase in liver weight in Wistar rat at 415 umol/kg/day administered through diet for 4 days; assay type: ADME, organism-based; details: in vivo, po, 96 h; procedure, shortened: as §4

CCCCCCCCCCCCCCOc1ccc(OCC(=O)OC)cc1
inhibition in vivo at 446 µmol/kg (Rattus norvegicus [1]): 0% | inhibition in vivo at 446 µmol/kg (Rattus norvegicus [2]): 10% | Activity (Rattus norvegicus [3]): 0% | Activity (Rattus norvegicus [4]): 4%

CCCCCCCCCCCCCCOc1ccc(COC(C)=O)cc1
inhibition in vivo at 406 µmol/kg (Rattus norvegicus [5]): 62% | inhibition in vivo at 406 µmol/kg (Rattus norvegicus [6]): 22% | Activity (Rattus norvegicus [7]): 17% | Activity (Rattus norvegicus [8]): 11%

CCCCCCCCCCCCCc1ccc(C(=O)O)cc1
inhibition in vivo at 571 µmol/kg (Rattus norvegicus [9]): 77% | inhibition in vivo at 571 µmol/kg (Rattus norvegicus [10]): 54% | Activity (Rattus norvegicus [11]): 61% | Activity (Rattus norvegicus [12]): 25%

CCCCCCCCCCCCCCCCCCCc1ccc(C(=O)O)cc1
inhibition in vivo at 425 µmol/kg (Rattus norvegicus [13]): 2% | inhibition in vivo at 425 µmol/kg (Rattus norvegicus [14]): 8% | Activity (Rattus norvegicus [15]): 0% | Activity (Rattus norvegicus [16]): 10%

CCCCCCCCCCc1ccc(C(=O)O)cc1
inhibition in vivo at 640 µmol/kg (Rattus norvegicus [17]): 63% | inhibition in vivo at 640 µmol/kg (Rattus norvegicus [18]): 32% | Activity (Rattus norvegicus [19]): 43% | Activity (Rattus norvegicus [20]): 18%

CCCCCCCCCCCCCCOc1ccc(C=O)cc1
inhibition in vivo at 499 µmol/kg (Rattus norvegicus [21]): 68% | inhibition in vivo at 499 µmol/kg (Rattus norvegicus [22]): 25% | Activity (Rattus norvegicus [23]): 18% | Activity (Rattus norvegicus [24]): 12%

CCCCCCCCCCCCc1ccc(C(=O)O)cc1
inhibition in vivo at 179 µmol/kg (Rattus norvegicus [25]): 62% | inhibition in vivo at 1498 µmol/kg (Rattus norvegicus [26]): 74% | inhibition in vivo at 558 µmol/kg (Rattus norvegicus [27]): 78% | inhibition in vivo at 179 µmol/kg (Rattus norvegicus [28]): 34% | inhibition in vivo at 1498 µmol/kg (Rattus norvegicus [29]): 55% | inhibition in vivo at 558 µmol/kg (Rattus norvegicus [30]): 48% | Activity (Rattus norvegicus [31]): 323% | Activity (Rattus norvegicus [32]): 215% | Activity (Rattus norvegicus [33]): 79% | Activity (Rattus norvegicus [34]): 38% | Activity (Rattus norvegicus [35]): 29%

CCCCCCCCCCCCCCOc1ccc(C)cc1
inhibition in vivo at 509 µmol/kg (Rattus norvegicus [36]): 30% | inhibition in vivo at 509 µmol/kg (Rattus norvegicus [37]): 0% | Activity (Rattus norvegicus [38]): 0% | Activity (Rattus norvegicus [39]): 10%

CCCCCCCCCCCCCCCc1ccc(C(=O)O)cc1
inhibition in vivo at 415 µmol/kg (Rattus norvegicus [40]): 58% | inhibition in vivo at 415 µmol/kg (Rattus norvegicus [41]): 27% | Activity (Rattus norvegicus [42]): 13% | Activity (Rattus norvegicus [43]): 4%
